Assay results taken from ChEMBL document CHEMBL3045703, “Synthesis and insect antifeedant activity of plumbagin derivatives with the amino acid moiety” (2009).

What was measured:
Type in all cases: functional
Achaea janata [1] = test: Toxicity in third instar larvae of Achaea janata assessed as mortality at 4 ug/insect measured after 4 to 28 days by topical bioassay
Achaea janata [2] = test: Antifeedant activity against third instar larvae of Achaea janata in compound treated fresh castor leaves assessed as consumption at 28 +/- 2 degC, relative humidity 65 +/- 5 measured after 6 to 24 hr
In short: (§1)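 No-choice leaf-disk test on castor leaf discs; control discs got solvent only. Prestarved third instar larvae reared on fresh castor leaves at 28 ± 2 °C, RH 65 ± 5, 16:8 light/dark. Consumed area tracked at 6, 12 and 24 h and measured with a leaf area meter. Antifeedant index = (C − T)/(C + T) × 100. 10 sets per concentration, each test run in triplicate; mean ± SD.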

Spodoptera litura [3] = test: Antifeedant activity against third-instar larvae of tobacco caterpillar Spodoptera litura in compound treated fresh castor leaves assessed as consumption at 28 +/- 2 degC, relative humidity 65 +/- 5 measured after 6 to 24 hr; in short: as §1
Spodoptera litura [4] = test: Toxicity in third-instar larvae of tobacco caterpillar Spodoptera litura assessed as mortality at 4 ug/insect measured after 4 to 28 days by topical bioassay
Spodoptera litura [5] = test: Toxicity in third-instar larvae of tobacco caterpillar Spodoptera litura assessed as mortality at 1 ug/insect measured after 4 to 28 days by topical bioassay
Achaea janata [6] = test: Toxicity in third instar larvae of Achaea janata assessed as mortality at 1 ug/insect measured after 4 to 28 days by topical bioassay
Spodoptera litura [7] = test: Antifeedant activity against third-instar larvae of tobacco caterpillar Spodoptera litura in compound treated fresh castor leaves assessed as consumption at 0.1% measured after 6 to 24 hr; in short: as §1
Achaea janata [8] = test: Antifeedant activity against third instar larvae of Achaea janata in compound treated fresh castor leaves assessed as consumption at 0.1% measured after 6 to 24 hr; in short: as §1

Structure (SMILES) | mortality (Achaea janata [1]) [%] | antifeedant EC50 (Achaea janata [2]) [microg/cm2] | Antifeedant EC50 (leaf-consumption) (Spodoptera litura [3]) [microg/cm2] | mortality (Spodoptera litura [4]) [%] | mortality (Spodoptera litura [5]) [%] | mortality (Achaea janata [6]) [%] | Activity (Spodoptera litura [7]) [%] | Activity (Achaea janata [8]) [%]
COc1cccc2c1C(=O)C(NCCOC(=O)[C@H](CCSC)NC(C)=O)=C(C)C2=O | 100 | 37.37 | 48.47 | <20 | – | – | – | –
COc1cccc2c1C(=O)C(NCCOC(=O)c1ccc(NC(C)=O)cc1)=C(C)C2=O | <20 | 268.88 | 117.25 | 63.8 | – | – | – | –
COc1cccc2c1C(=O)C(NCCOC(=O)[C@H](CS)NC(C)=O)=C(C)C2=O | <20 | >500 | >500 | 100 | – | – | – | –
COc1cccc2c1C(=O)C(NCCOC(=O)CCCNC(C)=O)=C(C)C2=O | <20 | >500 | 247.59 | <20 | – | – | – | –
COc1cccc2c1C(=O)C(NCCOC(=O)[C@H](C)NC(C)=O)=C(C)C2=O | <20 | 340.63 | >500 | <20 | – | – | – | –
COc1cccc2c1C(=O)C(NCCOC(=O)[C@H](CC(C)C)NC(C)=O)=C(C)C2=O | <20 | >500 | 466.28 | 74.2 | – | – | – | –
C/C=C(\C)C(=O)O[C@H]1C[C@@H](OC(C)=O)[C@@]2(C(=O)OC)CO[C@H]3[C@@H](O)[C@@](C)([C@]45O[C@@]4(C)[C@@H]4C[C@H]5O[C@@H]5OC=C[C@@]54O)[C@H]4[C@]1(CO[C@]4(O)C(=O)OC)[C@@H]32 [AZADIRACHTIN A] | – | – | – | – | 84 | 93.6 | – | –
COc1cccc2c1C(=O)C(NCCOC(=O)[C@@H](NC(C)=O)C(C)C)=C(C)C2=O | 32.6 | 104.59 | >500 | 84.5 | – | – | – | –
COc1cccc2c1C(=O)C(NCCOC(=O)[C@H](Cc1ccccc1)NC(C)=O)=C(C)C2=O | 23.4 | 51.96 | 105.93 | <20 | – | – | – | –
CC[C@H](C)[C@H](NC(C)=O)C(=O)OCCNC1=C(C)C(=O)c2cccc(OC)c2C1=O | <20 | 292 | >500 | <20 | – | – | – | –
CC1=CC(=O)c2c(O)cccc2C1=O [PLUMBAGIN] | <20 | – | – | <20 | – | – | 26 | 35.69
COc1cccc2c1C(=O)C(NCCOC(=O)[C@H](Cc1ccc(O)cc1)NC(C)=O)=C(C)C2=O | 24.6 | 199.45 | 461 | <20 | – | – | – | –
COc1cccc2c1C(=O)C(NCCOC(=O)CNC(C)=O)=C(C)C2=O | 100 | 69.51 | 36.87 | <20 | – | – | – | –
